ChEMBL document CHEMBL1124929, “Indolo[2,1-a]isoquinolines. Syntheses, steroid hormone receptor binding affinities, and cytostatic activity” (1990)

Key:
[1] = biological target: T1, Androgen Receptor (Bos taurus) (UniProt Q5EM59); assay: Relative binding affinity(RBA) for 50% displacement of [3H]mibolerone from Androgen receptor compared to testorone
T1 sequence (whole entry): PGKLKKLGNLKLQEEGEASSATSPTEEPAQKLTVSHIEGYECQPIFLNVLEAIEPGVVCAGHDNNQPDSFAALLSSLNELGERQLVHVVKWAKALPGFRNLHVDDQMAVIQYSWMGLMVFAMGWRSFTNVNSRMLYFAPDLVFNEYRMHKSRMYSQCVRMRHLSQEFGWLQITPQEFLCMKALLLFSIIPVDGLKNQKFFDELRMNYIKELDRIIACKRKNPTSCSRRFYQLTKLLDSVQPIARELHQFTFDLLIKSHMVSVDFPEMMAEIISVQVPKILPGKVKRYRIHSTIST
Method in brief: (§1)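 Receptor source was calf uterine cytosol (105000g supernatant, 3 mg/mL protein in assay). Buffers were Tris/EDTA pH 7.4, with NaN₃ for ER, molybdate/glycerol for AR, and sucrose for PR. Tracers were 1 nM [³H]estradiol, [³H]mibolerone or [³H]Org 2058. Incubation was at 0–4 °C for 16 h (ER) or 2 h (AR, PR), with 4–6 competitor concentrations. Nonspecific binding used 2 µM of the unlabeled hormone. Separation was by dextran-coated charcoal. RBA is the ratio of IC50 values for hormone and compound ×100, mean of two triplicate experiments.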

[2] = biological target: Estrogen receptor (Bos taurus) (UniProt Q9XSB5+P49884); assay: Relative binding affinity(RBA) for 50% displacement of [3H]-estradiol from Estrogen receptor compared to 17-beta-estradiol; format: protein assay; method in brief: as §1
MDA-MB-231 [3] = assay: Cytostatic effect on hormone-independent MDA-MB 231 human breast cancer cell proliferation at 1x10E-5 M; format: functional
Method in brief: (§2)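 Cells were plated at about 2 × 10⁴ per well in six-well dishes. MCF-7 cells were grown in modified improved MEM with 5% NCS, switched to charcoal-treated NCS two weeks before the test, and exposed for 5 days with a re-dose on day 4. MDA-MB 231 cells were grown in McCoy 5a with 10% NCS and exposed for 2 days. Compounds were given 1 day after plating in 0.1% DMSO, with DMSO-matched controls. Read-out was cell number as % T/C, mean of three experiments with six dishes.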

MDA-MB-231 [4] = assay: Effect on [3H]thymidine incorporation into MDA-MB 231 human breast cancer cells at 5x10E-6M; format: functional
Method in brief: (§3)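 Cells were seeded at ~2 × 10⁴ per well, treated from the next day in 0.1% DMSO, with DMSO controls. MCF-7 cells were held in charcoal-stripped NCS for 2 weeks, treated for 5 days and re-dosed on day 4. MDA-MB 231 cells were grown in McCoy 5a/10% NCS and treated for 2 days. At the end, 1 µCi [³H]thymidine per well was added for 2 h. Result is % T/C, mean of three experiments × six dishes.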

MCF7 = assay: Effect on [3H]thymidine incorporation into MCF-7 human breast cancer cells at 1x10E-6M; format: functional; method in brief: as §3
[5] = biological target: T2, Estrogen receptor (Mus musculus) (UniProt O08537+P19785); assay: Estrogenic activity in uterotrophic assay in immature mice at 10.0 ug subcutaneous dose; format: functional
Method in brief: (§4)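 Immature female NMRI mice, 20 days old, in groups of 6-10, were dosed sc once daily for three consecutive days. Compounds were given in PEG/0.9% saline 1:1; vehicle controls were included. Animals were killed 24 h after the last dose. Uteri were fixed in Bouin solution and the effect was taken as uterine dry weight (mg)/body weight (g) ×100, given as mean ± SD.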

[6] = biological target: T2, Estrogen receptor (Mus musculus); assay: (§5) Estrogenic activity in uterotrophic assay in immature mice at 250 ug subcutaneous dose; format: functional; method in brief: as §4
[7] = biological target: T2, Estrogen receptor (Mus musculus); assay: Estrogenic activity in uterotrophic assay in immature mice at 50.0 ug subcutaneous dose; format: functional; method in brief: as §4
[8] = biological target: T2, Estrogen receptor (Mus musculus); assay: as §5; format: functional; method in brief: as §4; remark: listed apart in the source
[9] = biological target: T2, Estrogen receptor (Mus musculus); assay: Inhibition of 0.4 ug estrone-stimulated uterine growth in mice at 2 ug subcutaneous dose; format: functional
Method in brief: (§6)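 Immature 20-day-old female NMRI mice received sc injections on three consecutive days. Each injection held 0.4 µg estrone plus the compound in PEG/saline 1:1. […] Significance was tested by Mann-Whitney U test.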

[10] = biological target: T2, Estrogen receptor (Mus musculus); assay: Inhibition of 0.4 ug estrone-stimulated uterine growth in mice at 250 ug subcutaneous dose; format: functional; method in brief: as §6
[11] = biological target: T3, Androgen receptor (Mus musculus) (UniProt P19091); assay: Relative effect on seminal vesicle weight in adult and castrated mice at 100 ug dose; format: functional, tissue-based
T3 sequence (whole entry): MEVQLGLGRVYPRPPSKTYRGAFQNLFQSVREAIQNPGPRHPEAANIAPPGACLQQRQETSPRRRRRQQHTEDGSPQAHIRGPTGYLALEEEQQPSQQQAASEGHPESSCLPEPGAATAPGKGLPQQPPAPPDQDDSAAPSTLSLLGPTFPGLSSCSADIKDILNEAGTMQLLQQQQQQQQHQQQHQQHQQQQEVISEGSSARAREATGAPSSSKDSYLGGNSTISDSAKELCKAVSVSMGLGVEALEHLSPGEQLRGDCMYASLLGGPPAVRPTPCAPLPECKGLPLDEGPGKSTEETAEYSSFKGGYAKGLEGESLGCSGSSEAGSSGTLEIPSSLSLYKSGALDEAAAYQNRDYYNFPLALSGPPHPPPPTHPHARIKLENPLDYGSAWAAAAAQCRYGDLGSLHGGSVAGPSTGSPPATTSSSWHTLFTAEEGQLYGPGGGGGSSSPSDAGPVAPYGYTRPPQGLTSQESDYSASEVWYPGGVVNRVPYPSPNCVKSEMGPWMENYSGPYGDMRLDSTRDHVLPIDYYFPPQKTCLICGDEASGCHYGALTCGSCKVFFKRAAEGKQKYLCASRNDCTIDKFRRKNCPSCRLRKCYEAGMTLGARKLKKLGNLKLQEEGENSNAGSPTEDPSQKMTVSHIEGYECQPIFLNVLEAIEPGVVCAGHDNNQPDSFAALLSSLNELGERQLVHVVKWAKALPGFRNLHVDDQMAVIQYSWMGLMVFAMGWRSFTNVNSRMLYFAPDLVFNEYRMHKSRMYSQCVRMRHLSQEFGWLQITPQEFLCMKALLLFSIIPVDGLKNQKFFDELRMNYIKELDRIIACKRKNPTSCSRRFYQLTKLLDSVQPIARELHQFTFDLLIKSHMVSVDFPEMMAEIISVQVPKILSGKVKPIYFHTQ
Method in brief: (§7)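 Adult male mice, 23–25 g, six per group, were used intact or castrated via the scrotal route under ether 5 days before the test. Castrates received 0.3 mg testosterone propionate daily. Compounds were injected daily in olive oil for nine days. Seminal vesicles were taken 24 h later, fixed in Bouin solution, dried overnight at 100 °C and weighed. Result is organ mg/body g ×100; % inhibition = [1 − treated/control] × 100.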

[12] = biological target: T3, Androgen receptor (Mus musculus); assay: Relative effect on seminal vesicle weight in adult and castrated mice at 10 ug dose; format: functional, tissue-based; method in brief: as §7
MDA-MB-231 [13] = assay: Cytostatic effect on hormone-independent MDA-MB 231 human breast cancer cell proliferation at 1x10E-6M; format: functional; method in brief: as §2
[14] = biological target: T3, Androgen receptor (Mus musculus); assay: Inhibition of seminal vesicle weight in intact mice at 100 ug
[15] = biological target: T3, Androgen receptor (Mus musculus); assay: Inhibition of seminal vesicle weight in intact mice at 10.0 ug

T2 sequence (O08537 whole entry, looked up): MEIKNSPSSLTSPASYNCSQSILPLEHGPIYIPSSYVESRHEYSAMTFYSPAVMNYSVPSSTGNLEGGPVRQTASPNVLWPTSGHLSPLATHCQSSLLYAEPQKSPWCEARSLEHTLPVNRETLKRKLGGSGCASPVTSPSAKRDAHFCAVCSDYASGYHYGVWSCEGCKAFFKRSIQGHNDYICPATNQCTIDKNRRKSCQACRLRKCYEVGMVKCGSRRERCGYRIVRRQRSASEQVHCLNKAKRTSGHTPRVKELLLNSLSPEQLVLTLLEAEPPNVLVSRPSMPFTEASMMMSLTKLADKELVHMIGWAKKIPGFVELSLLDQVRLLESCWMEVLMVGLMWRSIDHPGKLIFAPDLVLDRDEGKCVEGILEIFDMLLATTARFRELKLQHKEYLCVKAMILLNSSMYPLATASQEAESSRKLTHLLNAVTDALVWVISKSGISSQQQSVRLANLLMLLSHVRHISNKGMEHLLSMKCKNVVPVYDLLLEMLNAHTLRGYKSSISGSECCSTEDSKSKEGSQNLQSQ
T2 sequence (P19785 whole entry, looked up): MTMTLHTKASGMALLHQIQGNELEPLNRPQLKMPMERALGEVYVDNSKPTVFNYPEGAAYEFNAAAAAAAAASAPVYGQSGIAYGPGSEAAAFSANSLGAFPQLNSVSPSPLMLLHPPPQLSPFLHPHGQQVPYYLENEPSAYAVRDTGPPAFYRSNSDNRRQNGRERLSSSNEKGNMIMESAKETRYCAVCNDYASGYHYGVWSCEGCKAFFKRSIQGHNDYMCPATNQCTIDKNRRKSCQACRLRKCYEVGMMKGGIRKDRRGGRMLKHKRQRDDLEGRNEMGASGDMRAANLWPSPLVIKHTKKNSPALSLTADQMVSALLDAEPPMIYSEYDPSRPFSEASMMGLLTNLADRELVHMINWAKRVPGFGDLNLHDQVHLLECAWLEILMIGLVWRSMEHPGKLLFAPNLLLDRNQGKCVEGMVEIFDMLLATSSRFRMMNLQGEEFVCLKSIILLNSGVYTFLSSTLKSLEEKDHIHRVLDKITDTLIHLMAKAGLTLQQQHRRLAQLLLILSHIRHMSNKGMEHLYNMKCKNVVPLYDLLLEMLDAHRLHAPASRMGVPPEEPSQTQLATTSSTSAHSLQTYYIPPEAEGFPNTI

RBA [1]: 0.23
RBA [2]: 17
Effect [5]: 51
Effect [6]: 42.6
Effect [7]: 45.7
Effect [8]: 53.4
inhibition [9]: 7.2%
inhibition [10]: 34.1%
Relative seminal vesicle weight [11]: 54.5
Relative seminal vesicle weight [12]: 132
inhibition [14]: 67%
inhibition [15]: 22%
SMILES: CCC1Cc2cc(OC(C)=O)ccc2-c2cc3cc(OC(C)=O)ccc3n21 (stereo unspecified)
T/C (MDA-MB-231 [3]): 4%
T/C (MDA-MB-231 [4]): 4%
T/C (MCF7): 25%
T/C (MDA-MB-231 [13]): 74%
